Results on 20 compounds are retold here after ChEMBL document CHEMBL3627660, “Tetrafluorophenoxymethyl ketone cruzain inhibitors with improved pharmacokinetic properties as therapeutic leads for Chagas' disease” (Bioorg Med Chem Lett, 2015).

The subject of one data set is MDCK. The experiment in a line: Apparent permeability from apical to basolateral side in MDCK cells assessed as per 10^-6 cells. As to conditions: dog. It counts as ADME, cell-based, Canis lupus familiaris.
The next data set concerns the target Cytochrome P450 3A4 (Homo sapiens, UniProt P08684). The experiment in a line: Inhibition of CYP3A4 (unknown origin). In kind it is ADME.
Another data set addresses Cruzipain (Trypanosoma cruzi, UniProt P25779). The experiment in a line: Inhibition of Trypanosoma cruzi recombinant cruzain using Z-FR-AMC as substrate after 5 mins by fluorescence assay.
A further data set deals with Trypanosoma cruzi. The experiment in a line: Antitrypanosomal activity against Trypanosoma cruzi infected in C2C12 cells after 72 hrs by DAPI staining. As to conditions: C2C12, 72 h. It counts as functional, organism-based.
Data set [1] can be described thus: AUC in mouse at 10 mg/kg, iv. It counts as ADME, organism-based. As to conditions: in vivo.
The nature of data set [2]: Clearance in mouse at 10 mg/kg, iv. It counts as ADME, organism-based. As to conditions: in vivo. In short, it runs like this: (§1)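 Mouse PK study with two dosing arms: 40 mg/kg orally and 10 mg/kg intravenously. The parameters derived were AUC, T1/2, CL, Vss and F%.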
A short description of data set [3]: Volume of distribution at steady state in mouse at 10 mg/kg, iv. As to conditions: in vivo, read-out: Vdss. In kind it is ADME, organism-based. In outline:
as §1

Data set [4] can be described thus: Half life in mouse at 40 mg/kg, po. As to conditions: in vivo. In kind it is ADME, organism-based. In outline:
as §1

The subject of the next data set is Mus musculus. The experiment in a line: Oral bioavailability in mouse at 40 mg/kg. It counts as ADME, organism-based. As to conditions: in vivo. In outline:
as §1

The nature of data set [5]: Half life in mice after oral dosing. The conditions noted are these: in vivo.
Data set [6] can be described thus: AUC in mouse at 40 mg/kg, po. In kind it is ADME, organism-based. The conditions noted are these: in vivo.
Data set [7] can be described thus: Cmax in mouse at 10 mg/kg, iv. As to conditions: in vivo. It counts as ADME, organism-based. Further details: dose 10 mg/kg, route intravenous. In outline: (§2)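 In vivo mouse pharmacokinetic study with two arms, intravenous at 10 mg/kg and oral at 40 mg/kg. Exposure parameters derived were AUC, T1/2, CL, Vss and oral bioavailability (F%).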
A short description of data set [8]: Half life in mouse at 10 mg/kg, iv. It counts as ADME, organism-based. The conditions noted are these: in vivo. In short, it runs like this: as §1
A short description of data set [9]: Cmax in mouse at 40 mg/kg, po. It counts as ADME, organism-based. Further details: dose 40 mg/kg, route oral. As to conditions: in vivo. In outline: as §2

Cruzipain, sequence (P25779 whole entry): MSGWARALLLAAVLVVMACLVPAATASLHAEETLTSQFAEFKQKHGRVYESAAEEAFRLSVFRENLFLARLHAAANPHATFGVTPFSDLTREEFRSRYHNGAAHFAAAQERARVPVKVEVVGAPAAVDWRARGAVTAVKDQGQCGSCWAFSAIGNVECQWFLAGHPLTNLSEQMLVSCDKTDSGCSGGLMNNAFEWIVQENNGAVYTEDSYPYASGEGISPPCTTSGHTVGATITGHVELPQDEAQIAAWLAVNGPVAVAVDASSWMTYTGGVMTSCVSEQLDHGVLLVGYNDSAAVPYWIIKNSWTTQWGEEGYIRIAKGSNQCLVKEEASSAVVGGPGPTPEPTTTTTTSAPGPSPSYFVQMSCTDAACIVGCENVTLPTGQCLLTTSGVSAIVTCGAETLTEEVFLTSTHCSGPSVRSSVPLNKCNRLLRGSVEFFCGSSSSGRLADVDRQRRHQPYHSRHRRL
Cytochrome P450 3A4, sequence (P08684 whole entry): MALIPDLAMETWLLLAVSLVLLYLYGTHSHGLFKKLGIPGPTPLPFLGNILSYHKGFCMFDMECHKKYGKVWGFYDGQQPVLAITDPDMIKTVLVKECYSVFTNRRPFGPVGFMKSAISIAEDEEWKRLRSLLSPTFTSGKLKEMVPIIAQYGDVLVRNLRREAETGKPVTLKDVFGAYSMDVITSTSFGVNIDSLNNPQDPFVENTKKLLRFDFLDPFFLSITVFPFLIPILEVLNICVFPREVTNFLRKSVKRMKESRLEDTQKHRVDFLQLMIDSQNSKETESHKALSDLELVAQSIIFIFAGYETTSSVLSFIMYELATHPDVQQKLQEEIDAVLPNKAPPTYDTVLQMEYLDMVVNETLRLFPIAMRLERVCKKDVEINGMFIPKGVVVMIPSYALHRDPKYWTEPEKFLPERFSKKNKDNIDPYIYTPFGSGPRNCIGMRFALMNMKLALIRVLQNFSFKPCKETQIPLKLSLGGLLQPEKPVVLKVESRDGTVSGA

As for `C[C@@](NCc1ccc2ncsc2c1)(c1cn(C(CCS(C)(=O)=O)C(=O)COc2c(F)c(F)cc(F)c2F)nn1)C1CCCC1` (some centres undefined), the Papp with MDCK was found to be 6.8 ×10⁻⁶ cm/s. Further, the half-maximal inhibitory concentration (IC50) against Cytochrome P450 3A4 stood at 200 nM; at Cruzipain, 25 nM; with Trypanosoma cruzi it was 10 nM.

For the compound `CCCCC(C(=O)COc1c(F)c(F)cc(F)c1F)n1cc([C@@](C)(NCc2ccc3ncccc3c2)C(C)C)nn1` (some centres undefined), the Papp in the data set on MDCK turned out to be 3.02 ×10⁻⁶ cm/s. For the same compound, the AUC in [1] was found to be 4670 ng·h/mL; in data set [6] it was 3860 ng·h/mL. In addition, the clearance in data set [2] is 36.2 mL/min/kg. Besides, the Vd in data set [3] worked out at 4.2 L/kg. Further, the figures for the half-life in [4], in [5] and in data set [8] were 3.34 h, 3.3 h and 2.95 h, respectively. Moreover, in the data set with Mus musculus, the F is reported as 21%. Further, the IC50 was 3800 nM against Cytochrome P450 3A4 and 22 nM in the data set with Trypanosoma cruzi. For the same compound, the Cmax in data set [7] is 4130 ng/mL; in data set [9], 833 ng/mL.

As for `CCCCC(C(=O)COc1c(F)c(F)cc(F)c1F)n1cc([C@@](C)(NCc2ccc3ncccc3c2)C2CCCC2)nn1` (some centres undefined), in the data set on MDCK, the Papp stood at 0.48 ×10⁻⁶ cm/s. For the same compound, the exposure (AUC) came out at 8710 ng·h/mL in [1] and 8100 ng·h/mL in data set [6]. Besides, in data set [2], the clearance is 19 mL/min/kg. In addition, the Vd in data set [3] worked out at 5.4 L/kg. Further, the values for the half-life in data set [4] and in data set [8] were 3 h and 4.2 h, respectively. This compound also returned a F with Mus musculus of 23%. Also, the IC50 at Cytochrome P450 3A4 came out at 260 nM; on Cruzipain, 27 nM; in the data set on Trypanosoma cruzi it was 15 nM.

In the case of `COCCC(C(=O)COc1c(F)c(F)cc(F)c1F)n1cc([C@@](C)(NCc2ccc3ncsc3c2)C2CCCC2)nn1` (some centres undefined), the values for the IC50 at Cruzipain and in the data set with Trypanosoma cruzi were 124 nM and 7 nM, respectively.

Take `COCCC(C(=O)COc1c(F)c(F)cc(F)c1F)n1cc([C@@](C)(NCc2ccc3ncsc3c2)C(C)C)nn1` (some centres undefined): the values for the IC50 on Cruzipain and in the data set on Trypanosoma cruzi were 63 nM and 44 nM, respectively.

As to `CC(C)[C@](C)(NCc1ccc2ncsc2c1)c1cn(C(CCS(C)(=O)=O)C(=O)COc2c(F)c(F)cc(F)c2F)nn1` (some centres undefined), the IC50 at Cruzipain was 125 nM; in the data set with Trypanosoma cruzi it was 12 nM.

For the compound `CCCCC(C(=O)COc1c(F)c(F)cc(F)c1F)n1cc([C@@](C)(NC(=O)c2ccc3ncccc3c2)C(C)C)nn1` (some centres undefined), the IC50 on Cruzipain worked out at 1350 nM; in the data set with Trypanosoma cruzi, 700 nM.

As to `CCCCC(C(=O)COc1c(F)c(F)cc(F)c1F)n1cc([C@@](C)(NCc2ccc3ncsc3c2)C(C)C)nn1` (some centres undefined), in the data set on MDCK, the Papp worked out at 2.26 ×10⁻⁶ cm/s. Also, the AUC came to 9610 ng·h/mL in data set [1] and 6570 ng·h/mL in data set [6]. In data set [2], this compound came in with a clearance of 16.6 mL/min/kg. Besides, the Vd in [3] was 6.5 L/kg. Also, the figures for the half-life in [4] and in data set [8] were 3.41 h and 5.67 h, respectively. The F in the data set on Mus musculus stood at 19.1%. Further, the results for the IC50 against Cytochrome P450 3A4, at Cruzipain and with Trypanosoma cruzi were 300 nM, 37 nM and 2 nM, respectively. Moreover, the highest level in data set [9] (Cmax) was 1230 ng/mL.

Turning to `CCCCC(C(=O)COc1c(F)c(F)cc(F)c1F)n1cc([C@@](C)(NCc2ccc3ncsc3c2)C2CCCC2)nn1` (some centres undefined), the IC50 at Cruzipain came out at 5 nM; with Trypanosoma cruzi, 3 nM.

Regarding `CCCCC(C(=O)COc1c(F)c(F)cc(F)c1F)n1cc([C@@](C)(NCc2ccn3nccc3n2)C(C)C)nn1` (some centres undefined), in the data set on MDCK, the Papp is 15.1 ×10⁻⁶ cm/s. Moreover, the IC50 was determined as 314 nM at Cytochrome P450 3A4, 75 nM at Cruzipain and 8 nM with Trypanosoma cruzi.

As for `COCCC(C(=O)COc1c(F)c(F)cc(F)c1F)n1cc([C@@](C)(NCc2ccn3nccc3n2)C2CCCC2)nn1` (some centres undefined), the IC50 turned out to be 2820 nM on Cruzipain and 20 nM with Trypanosoma cruzi.

Take `CCCCC(C(=O)COc1c(F)c(F)cc(F)c1F)n1cc([C@@](C)(NC(=O)c2ccncc2)C(C)C)nn1` (some centres undefined): the IC50 on Cruzipain came to 23000 nM; in the data set on Trypanosoma cruzi, 1600 nM.

Regarding `CC(C)[C@](C)(NCc1ccc2ncccc2c1)c1cn(C(CCS(C)(=O)=O)C(=O)COc2c(F)c(F)cc(F)c2F)nn1` (some centres undefined), in the data set with MDCK, the Papp is recorded as 3.49 ×10⁻⁶ cm/s. Also, the IC50 against Cytochrome P450 3A4 turned out to be 1200 nM; on Cruzipain, 560 nM; in the data set with Trypanosoma cruzi, 380 nM.

For `CCCCC(C(=O)COc1c(F)c(F)cc(F)c1F)n1cc([C@@](C)(NCc2ccncc2)C(C)C)nn1` (some centres undefined), the IC50 on Cruzipain came to 1100 nM; in the data set on Trypanosoma cruzi, 143 nM.

As for `COCCC(C(=O)COc1c(F)c(F)cc(F)c1F)n1cc([C@@](C)(NCc2ccc3ncccc3c2)C(C)C)nn1` (some centres undefined), the IC50 at Cruzipain amounted to 340 nM; with Trypanosoma cruzi, 2 nM.

Consider `CC(C)[C@](C)(NCc1ccc2occc2c1)c1cn(C(CCS(C)(=O)=O)C(=O)COc2c(F)c(F)cc(F)c2F)nn1` (some centres undefined), for which the IC50 at Cruzipain was 880 nM; in the data set with Trypanosoma cruzi, 3 nM.

In the case of `CC(C)[C@](C)(NCc1ccn2nccc2n1)c1cn(C(CCS(C)(=O)=O)C(=O)COc2c(F)c(F)cc(F)c2F)nn1` (some centres undefined), the IC50 at Cruzipain was 467 nM; with Trypanosoma cruzi it was 2340 nM.

On to `C[C@@](NCc1ccc2occc2c1)(c1cn(C(CCS(C)(=O)=O)C(=O)COc2c(F)c(F)cc(F)c2F)nn1)C1CCCC1` (some centres undefined), for which the IC50 at Cruzipain was found to be 790 nM; in the data set on Trypanosoma cruzi, 5 nM.

With `CCCCC(C(=O)COc1c(F)c(F)cc(F)c1F)n1cc([C@@](C)(NCc2ccn3nccc3n2)C2CCCC2)nn1` (some centres undefined), the Papp with MDCK is given as 2.9 ×10⁻⁶ cm/s. In addition, the AUC in [1] is 5370 ng·h/mL; in [6] it was 8110 ng·h/mL. For the same compound, the clearance in [2] is 30.7 mL/min/kg. In data set [3], the Vd worked out at 4.19 L/kg. For the same compound, the half-life in data set [4] was 2.32 h; in data set [8] it was 3.04 h. Also, in the data set with Mus musculus, the F came out at 37%. The IC50 was determined as 263 nM on Cytochrome P450 3A4 and 3 nM at Cruzipain.

`CCCCC(C(=O)COc1c(F)c(F)cc(F)c1F)n1cc([C@@](C)(NC(=O)c2ccc3ncsc3c2)C(C)C)nn1` (some centres undefined): the figures for the IC50 on Cruzipain and with Trypanosoma cruzi were 3590 nM and 650 nM, respectively.
